BB579 growth dn: reduces growth of yeast BB579 in restrictive medium | S. cerevisiae BB579 growth, OD615, 48 h | inhibition, % at 10 µM | 140,000 tested, 0.51% active | AID 804;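 active means inhibition above a set limit, 3 SD over the mean compound inhibition, cut at about 44% in these data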
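System: Saccharomyces cerevisiae DeaD strain BB579, replicative lifespan model yeast | Buffer or medium: Restrictive glucose-based CSMM-D medium | Times: 4 h preincubation and 48 h exposure at 30 °C | Detection: OD615 turbidity measurement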
Yeast lifespan up: yeast lifespan extension | 130,000 tested, 0.68% active | S. cerevisiae growth with nicotinamide, OD615; deaD strain in restrictive glucose medium | inhibition of the nicotinamide effect, % at 10 µM;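 active means inhibition above a set limit, placed 3 SD over the median of all compounds, cut at about 26% in these data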
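Test system – modified budding yeast, DeaD strain · Compound – single dose 10 µM compound, 0.25% DMSO · Times – culture preincubation 4 h, compound exposure 48 h, both 30 °C · Detection – optical density (absorbance) at 615 nm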
RAM network inh: yeast RAM network inhibition | S. cerevisiae dse1pr::URA3 reporter, 5-FOA growth OD615, 2 d; analog-sensitive cbk1-as2 kinase mutant strain | inhibition, % at 50 µM | 190,000 tested, 1.8% active | AID 868;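 active means inhibition above a set limit, 3 SD over mean compound inhibition, cut at about 8.4% in these data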;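 further: inhibition rescues growth on 5-FOA so higher OD means more RAM inhibition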
WT yeast gro inh: growth inhibition of WT yeast, mitochondrial fusion screen. inhibition, % at 10 µM. 190,000 tested, 2.1% active. mitochondrial fusion phenotypic screen, WT strain; in the data active means inhibition above about 58%; tested in S. cerevisiae
KCC2 mod: modulators of human KCC2 chloride dependent transport; 190,000 tested, 2.2% active; KCC2 cells, thallium flux FluoZin-2 fluorescence; Q9H2X9; B-score of Tl+ flux slope (higher = more flux/activation; lower = inhibition) at 10 µM;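 active means thallium flux slope and its plate-corrected score both differing from the plate sample mean at a set confidence after two filtering rounds, in either direction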;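 further: slope of fluorescence scaled to starting intensity during 10 to 20 s after thallium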
Target sequence (Q9H2X9 whole entry, looked up): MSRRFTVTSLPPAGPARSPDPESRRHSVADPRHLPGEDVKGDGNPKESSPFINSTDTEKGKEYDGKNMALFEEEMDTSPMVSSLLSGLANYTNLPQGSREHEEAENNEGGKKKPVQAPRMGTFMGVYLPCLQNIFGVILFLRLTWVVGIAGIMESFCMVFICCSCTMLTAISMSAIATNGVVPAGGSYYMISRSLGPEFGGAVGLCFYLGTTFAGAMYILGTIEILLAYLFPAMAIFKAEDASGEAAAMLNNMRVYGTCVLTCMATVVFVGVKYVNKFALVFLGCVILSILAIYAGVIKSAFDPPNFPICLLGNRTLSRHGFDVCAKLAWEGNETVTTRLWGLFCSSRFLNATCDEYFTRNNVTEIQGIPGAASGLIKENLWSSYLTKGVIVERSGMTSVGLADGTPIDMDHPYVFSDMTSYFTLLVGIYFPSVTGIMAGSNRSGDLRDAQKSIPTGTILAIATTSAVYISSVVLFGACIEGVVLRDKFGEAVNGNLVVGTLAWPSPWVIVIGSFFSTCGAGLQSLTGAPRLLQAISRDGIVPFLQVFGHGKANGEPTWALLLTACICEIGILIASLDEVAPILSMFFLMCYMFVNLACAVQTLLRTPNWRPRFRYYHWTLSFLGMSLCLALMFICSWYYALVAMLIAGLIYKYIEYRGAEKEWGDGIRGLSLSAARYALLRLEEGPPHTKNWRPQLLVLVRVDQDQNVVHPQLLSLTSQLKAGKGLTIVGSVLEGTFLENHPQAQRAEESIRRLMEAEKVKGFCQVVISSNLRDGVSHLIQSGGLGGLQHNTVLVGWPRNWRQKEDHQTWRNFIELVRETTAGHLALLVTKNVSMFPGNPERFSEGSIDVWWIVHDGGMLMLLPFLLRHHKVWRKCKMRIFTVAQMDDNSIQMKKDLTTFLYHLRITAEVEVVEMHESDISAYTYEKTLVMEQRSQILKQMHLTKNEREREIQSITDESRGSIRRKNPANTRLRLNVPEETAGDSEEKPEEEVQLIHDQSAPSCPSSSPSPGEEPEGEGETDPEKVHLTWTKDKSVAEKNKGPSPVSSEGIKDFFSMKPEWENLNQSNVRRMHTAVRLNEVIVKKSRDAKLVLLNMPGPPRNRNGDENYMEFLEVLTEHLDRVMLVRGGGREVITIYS
RAM efflux-def: RAM network inhibitors in efflux-deficient yeast | shares compounds with RAM network inh | S. cerevisiae efflux-deficient reporter strain, 5-FOA growth OD615, 2 days | max inhibition, % | 1,200 tested, under 10 active | AID 1305; call rule not given here
A number is an active result; - = inactive; . = no result given. Rows were chosen to be rich in hits. Some 5.5% of all compounds tested hit in one or more screens of this group.

SMILES	BB579 growth dn	Yeast lifespan up	RAM network inh	WT yeast gro inh	KCC2 mod	RAM efflux-def
COc1ccc2c(c1O)C(=O)c1ccccc1C2=O	.	.	-	-	-	.
COC(=O)Cc1ccc(N(Cc2ccccc2F)S(=O)(=O)c2ccc(Cl)cc2)cc1	-	-	15	69	-	-
COCCCNc1nc(SCc2ccccc2)nc2sc3c(c12)CCC3	-	-	15.8	-	-	-
COC(=O)c1cc(S(=O)(=O)N(C)C2CCCCC2)oc1C	.	.	.	.	-	.
O=c1c(-c2nnc(SCc3ccc(Cl)cc3Cl)o2)cccn1Cc1ccccc1	-	-	12	-	-	-
CCCSc1ccc(-c2nn(-c3ccccc3)cc2/C=C(/C#N)C(=O)NCCCOC)cc1	-	-	16.1	-	-	-
CN(C)C(=O)c1cc(C(=O)c2ccc(C(F)(F)F)cc2F)c[nH]1	.	.	-	-	-	.
Cc1cc(C)nc(Sc2nc(Cl)nc(N(c3ccccc3)c3ccccc3)n2)n1	-	-	-	-	-	.
CCn1c(O)c(/C=C/C=C/C=Nc2ccccc2)sc1=S	.	.	-	-	-	.
O=C(/C=C/c1ccc2c(c1)OCCCO2)c1ccc2ccccc2c1O	-	-	12	-	-	-
O=C(COC(=O)COc1ccc(Cl)cc1)NCc1cccs1	-	-	-	-	-	.
CCN(CC)S(=O)(=O)c1ccc(OC)c(NC(=O)CSc2cc(C)ccc2C)c1	-	-	15	-	-	-
COCCCNC(=O)c1ccc(Cn2c(=O)c3ccccc3n(Cc3ccc(C)cc3)c2=O)cc1	-	-	12.2	-	-	-
Cc1sc2nc(SCc3ccccc3)n(Cc3ccco3)c(=O)c2c1C	-	-	13	-	-	-
CC(C)CC(=O)Nc1ncc([N+](=O)[O-])s1	.	.	.	.	-	.
COc1cccc(CNC(=O)CN2C(=O)CC(c3ccccc3)=Nc3ccccc32)c1	.	.	13	-	-	-
CC1CCc2sc(C(=O)OCC(=O)NCc3ccc(F)cc3)cc2C1 (configuration not stated)	-	-	-	-	-	.
CC(=O)NCC(=O)N1CCCC(C(=O)c2ccc(Oc3ccccc3)cc2)C1 (configuration not stated)	.	.	-	-	-	.
Cc1cccc(OCC(=O)N(C)CCc2ccccn2)c1	-	-	-	-	-	.
Cc1occc1C(=O)NC(C)CCc1ccccc1 (configuration not stated)	-	-	-	-	-	.
CCCCc1ccc(-c2csc(/C(C#N)=C/c3ccc(C)o3)n2)cc1	-	-	12.5	-	-	-
O=C(/C=C/c1cccc(Br)c1)N1CCN(c2cccc(C(F)(F)F)c2)CC1	-	-	16	67	-	-
CN(C)S(=O)(=O)c1ccc2[nH]cc(/C=C/c3nc4ccccc4c(=O)n3-c3ccccc3)c2c1	-	-	13	-	-	-
CCOC(=O)NC(=O)CSc1nnc(C2CC2)n1Cc1ccco1	.	.	-	-	-	.
Nc1nc(SCC(=O)NCc2ccc(F)cc2)[nH]c(=O)c1NC(=O)c1ccc(Cl)cc1	-	-	12	-	-	-
SMILES	BB579 growth dn	Yeast lifespan up	RAM network inh	WT yeast gro inh	KCC2 mod	RAM efflux-def
C/C=C(\C)CN1CCN(c2cccc(C)c2C)CC1	-	-	-	-	-	.
COc1ccccc1OCCCCN1CCN(c2ccccc2OC)CC1	-	-	-	-	-	.
Cc1ccc(S(=O)(=O)N2CCN(C(=O)C3COc4ccccc4O3)CC2)cc1C (configuration not stated)	-	-	17.1	-	.	-
C=CCN(CC=C)S(=O)(=O)c1ccc(NC(=O)COc2ccccc2OC)cc1	-	.	15	-	-	-
Cc1cc(C)c(C)c(S(=O)(=O)N2CCC(C(=O)OCC(=O)N3c4ccccc4NC(=O)C3(C)C)CC2)c1C	-	-	12.1	-	-	-
Cc1ccc(CNC(=O)CCNC(=O)c2ccco2)cc1	-	-	-	95	-	.
Cc1ccc(C(=O)N2CCN(c3ccc(NC(=S)NC(=O)c4cccs4)cc3)CC2)cc1	.	.	-	-	-	.
CCC1CCCCN1S(=O)(=O)c1ccc(S(=O)(=O)N(Cc2cccs2)C2CC2)cc1 (configuration not stated)	-	33	13	-	-	-
COc1cc(NC(=S)NC(=O)c2ccccc2F)ccc1NC(=O)c1cccs1	.	.	-	-	-	.
CC1CCN(CCCn2c(=S)[nH]c3ccccc3c2=O)CC1	-	-	-	-	-	.
OC(c1ccccc1)c1nccc2ccccc12 (configuration not stated)	.	.	-	-	-	.
O=C(CSc1nnc(Cc2ccccc2)o1)Nc1ccccc1	.	.	-	-	.	.
NC(=O)c1cccn1-c1ncc(C(F)(F)F)cc1Cl	.	.	-	-	-	.
FC(F)(F)c1cc(N2CCOCC2)nc(-c2ccccc2)n1	-	-	-	-	-	.
CCOc1ccc(-c2c(C(=O)N/N=C/c3ccc(OC)cc3)nnn2-c2nonc2N)cc1	-	-	12	-	-	-
O=C(c1ccc(Cl)cc1)c1c[nH]c(C(=O)NNc2ccccc2)c1	.	.	-	-	-	.
Oc1ccccc1-n1c(-c2ccccc2)ccc1-c1ccccc1	.	.	.	.	-	.
CCOc1ccccc1NC(=S)NC(=O)CCCOc1ccc(Cl)cc1Cl	-	-	12	-	-	-
C=C(C)c1cccc(C(C)(C)NC(=O)Nc2ccc(Cl)cn2)c1	-	-	11	74	-	.
O=C(O)CCN1C(=O)/C(=C/c2cn(-c3ccccc3)nc2-c2cccs2)SC1=S	.	.	12.0	-	-	-
CCOC(=O)c1c(NC(=O)C2C3C=CC(C3)C2C(=O)O)sc2c1CC(C)CC2 (configuration not stated)	.	.	-	-	-	.
Cc1ccc(NC(=O)COC(=O)COc2ccc(Cl)cc2C)c([N+](=O)[O-])c1	-	-	12	-	-	-
COC(=O)c1ccc(NC(=S)NC2CCCCC2)cc1	-	-	-	-	.	.
Cc1ccc(NC(=O)COC(=O)CCC(=O)c2ccc(C(C)(C)C)cc2)c([N+](=O)[O-])c1	-	-	14	-	-	-
C=CCOC(=O)C1=C(C)NC(C)=C(C(=O)OCC=C)C1/C=C/c1ccccc1	-	-	15	-	-	-
COc1ccc2c(CC(=O)Nc3ccc(OC)nc3)coc2c1	.	.	-	-	-	.
CCCCC(=O)Nc1cccc(NC(=S)NC(=O)COc2ccccc2Cl)c1	-	-	12	-	-	-
O=C(NCCc1ccc(Cl)cc1)Nc1cccc(Cl)c1	-	-	-	61	-	.
Cc1ccc(NC(=O)CN(C)C(=O)c2n[nH]c(=O)c3ccccc23)cc1	.	.	-	-	-	.

Compound activity: PubChem, several laboratories
